The source made the active and inactive calls. No cut-off for these calls is given here. Bounds are passed on as bounds.

The record followed here is ChEMBL document CHEMBL4622989, “From Bacteria to Cancer: A Benzothiazole-Based DNA Gyrase B Inhibitor Redesigned for Hsp90 C-Terminal Inhibition” (ACS Med Chem Lett, 2020).

One data set has as its system MCF7. Description: Antiproliferative activity against human MCF7 cells assessed as reduction in cell viability. Format: functional, cell-based.
In the next data set the test system is SK-BR-3. Nature of the data set: Antiproliferative activity against human SKBR3 cells assessed as reduction in cell viability. Format: functional, cell-based.
Data set [1] addresses T1, Heat shock protein HSP90 (Homo sapiens, UniProt P07900+P08238). Nature of the data set: Inhibition of HSP90 at C-terminus in human SKBR3 cell lysates assessed as induction of CDK4 protein degradation at 0.1 to 10 uM after 24 hrs by Western blot analysis. Format: cell-based. To be noted: SK-BR-3. The method, boiled down: (§1)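 SKBr3 breast cancer cells were treated for 24 h and then lysed. Hsp90-dependent client proteins and Hsp70 in the lysates were analysed by Western blot. Geldanamycin at 500 nM served as the reference treatment. Blot images were quantified.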
(In western blotting, separated proteins are transferred to a membrane and probed.)

Data set [2] addresses T1, Heat shock protein HSP90. Description: Inhibition of HSP90 at C-terminus in human SKBR3 cell lysates assessed as induction of Raf1 protein degradation at 0.1 to 10 uM after 24 hrs by Western blot analysis. The format is cell-based. Conditions: SK-BR-3. A digest of the protocol:
as §1

Data set [3] concerns the target T1, Heat shock protein HSP90. Description: Inhibition of HSP90 at C-terminus in human SKBR3 cell lysates assessed as induction of AKT protein degradation at 0.1 to 10 uM after 24 hrs by Western blot analysis. Format: cell-based. To be noted: SK-BR-3. A digest of the protocol:
as §1

Data set [4] has as its target T1, Heat shock protein HSP90. Nature of the data set: Inhibition of HSP90 at N-terminus in human SKBR3 cell lysates assessed as induction of heat shock response by measuring increase in HSP70 protein level at 0.1 to 10 uM after 24 hrs by Western blot analysis. Format: cell-based. To be noted: sk-br-3, 24 h. The method, boiled down:
as §1

For data set [5], the target named is T1, Heat shock protein HSP90. Description: Inhibition of HSP90 at C-terminus in human SKBR3 cell lysates assessed as induction of Her2 protein degradation at 0.1 to 10 uM after 24 hrs by Western blot analysis. The format is cell-based. Conditions: SK-BR-3. A digest of the protocol: as §1
Data set [6] concerns the target T1, Heat shock protein HSP90. Nature of the data set: Inhibition of HSP90 at C-terminus in human SKBR3 cell lysates at 0.5 to 5 times antiproliferative EC50 after 24 hrs by Western blot analysis. The format is cell-based. Conditions: SK-BR-3. A digest of the protocol: as §1

The EC50 is the concentration at which the effect is half-maximal. Regarding `CCOC(=O)C(=O)Nc1nc2ccc(NC(=O)c3cc(Br)c[nH]3)cc2s1`, the figures for the EC50 with MCF7 and in the data set with SK-BR-3 were 41.3 µM and 27.9 µM, respectively.

Turning to `CCOC(=O)C(=O)Nc1ccc2nc(NC(=O)c3cc4ccc(OC)cc4[nH]3)sc2c1`, the EC50 in the data set on MCF7 was > 50 µM; in the data set with SK-BR-3, 6.7 µM.

On to `CCOC(=O)C(=O)Nc1ccc2nc(NC(=O)c3cc4cc(CC)ccc4[nH]3)sc2c1`, for which the EC50 in the data set on MCF7 amounted to 25.3 µM; in the data set on SK-BR-3, 20.6 µM.

For the molecule `Cc1ccc2[nH]c(C(=O)Nc3nc4ccc(NC(=O)C(=O)c5ccccc5)cc4s3)cc2c1`, the EC50 in the data set on MCF7 and with SK-BR-3 was > 50 µM each time.

As to `CCOC(=O)C(=O)Nc1ccc2nc(NC(=O)c3cc4cc(OC)ccc4[nH]3)sc2c1`, the inhibition entry at Heat shock protein HSP90 [1], on Heat shock protein HSP90 [2], on Heat shock protein HSP90 [3] and on Heat shock protein HSP90 [5] was “Active” throughout. Besides, the figures for the EC50 in the data set with MCF7 and with SK-BR-3 were 7.03 µM and 0.86 µM, respectively. In addition, the “inhibition (INH)” value on Heat shock protein HSP90 [4] was “Not Active”.

Take `CCOC(=O)C(=O)Nc1ccc2nc(NC(=O)c3ccc(OC)cc3)sc2c1`: the EC50 in the data set on MCF7 was > 50 µM; in the data set on SK-BR-3 it was 10.7 µM.

Regarding `CCOC(=O)C(=O)Nc1nc2ccc(NC(=O)c3ccccc3)cc2s1`, the figures for the EC50 in the data set with MCF7 and with SK-BR-3 were > 50 µM and 9.73 µM, respectively.

On to `CC(=O)Nc1nc2ccc(NC(=O)c3cc(Br)c(Br)[nH]3)cc2s1`, for which the EC50 with MCF7 and in the data set on SK-BR-3 was > 50 µM in each case.

Regarding `CCOC(=O)C(=O)Nc1ccc2nc(NC(=O)c3ccc4c(c3)OCO4)sc2c1`, the EC50 with MCF7 and in the data set on SK-BR-3 was > 50 µM throughout.

`COc1ccc2[nH]c(C(=O)Nc3nc4ccc(NC(=O)C(=O)c5ccccc5)cc4s3)cc2c1`: the EC50 with MCF7 and with SK-BR-3 was > 50 µM in each case.

Take `CC(=O)C(=O)Nc1ccc2nc(NC(=O)c3cc4ccccc4[nH]3)sc2c1`: the EC50 in the data set with MCF7 and in the data set with SK-BR-3 was > 50 µM in each case.

With `CCOC(=O)C(=O)Nc1ccc2nc(NC(=O)c3cc4cc(C)ccc4[nH]3)sc2c1`, the values for the EC50 with MCF7 and in the data set on SK-BR-3 were 10.1 µM and 2.81 µM, respectively.

Turning to `CCOC(=O)C(=O)Nc1ccc2nc(NC(=O)c3cc4ccccc4[nH]3)sc2c1`, the EC50 with MCF7 turned out to be 8.99 µM; in the data set on SK-BR-3 it was 5.41 µM.

Consider `CCOC(=O)C(=O)Nc1ccc2nc(NC(=O)c3ncccn3)sc2c1`, for which the EC50 with MCF7 and in the data set with SK-BR-3 was > 50 µM in each case.

Turning to `CCOC(=O)C(=O)Nc1nc2ccc(NC(=O)c3cc(Br)c(Br)[nH]3)cc2s1`, the EC50 with MCF7 is 10.1 µM; in the data set with SK-BR-3, 3.59 µM.

In the case of `CCOC(=O)C(=O)Nc1nc2ccc(NC(=O)c3cc4ccccc4[nH]3)cc2s1`, the EC50 with MCF7 came out at 11.2 µM; with SK-BR-3, 6.94 µM.

Consider `CCOC(=O)C(=O)Nc1ccc2nc(NC(=O)c3cc(Br)c(Br)[nH]3)sc2c1`, for which the EC50 was > 50 µM in the data set on MCF7 and 2.41 µM in the data set with SK-BR-3. Also, on Heat shock protein HSP90 [6], the inhibition result is “Active”.
